≈ marks a conversion by molar mass, not a printed value. Entries after “also recorded” stand apart in the source; their conditions may differ. Some results are limits rather than exact numbers.

The target in data set [1] is T1, human recombinant ATX (Homo sapiens, UniProt Q13822). Kind of data set: ATX inhibition, hydrolysis of FRET substrate FS-3. In kind it is biochemical. To be noted: for Mechanism: FS-3 0 to 10 μM, inhibitor at 0, 0.5 × IC50 or 2 × IC50. The gist of the method: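 Human ATX, C-terminal FLAG-tagged, expressed in Sf9 cells by baculovirus and purified on anti-FLAG beads. Fluorescence (485/528 nm) read every 2 min for 1 h. Percent activity taken at 1 h; IC50 (±SD) interpolated from a variable-slope Hill fit.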

A short description of the next data set: Water solubility. Type of data set: physicochemical.
Data set [2] addresses T1, human recombinant ATX. The experiment in a line: ATX inhibition, hydrolysis of nucleotide substrate pNP-TMP. In kind it is biochemical. To be noted: 1 mM pNP-TMP, 4 nM human rATX. In short, it runs like this: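 Purified FLAG-tagged human ATX from the Sf9 baculovirus system was run with nucleotide substrate pNP-TMP in triplicate wells. Absorbance at 405 nm read every 2 min for 1 h; triplicate means recorded and percent activity derived from the 1 h point.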

A further data set is described as follows: log P. In kind it is physicochemical.
A further data set deals with LPAR1 (Homo sapiens, UniProt Q92633). Kind of data set: LPA1 receptor antagonism, calcium mobilization in LPA1 RH7777 cells. Type of data set: cell-based. To be noted: for LPAR1 inhibitory activity: result in words. The gist of the method:
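Stably LPA1-overexpressing rat hepatoma RH7777 cells, kept in DMEM, 10% FBS, 2 mM L-glutamine, 250 μg/mL G418, 37 °C, 5% CO2. Plated at 5 × 10^4 cells/well on poly-L-lysine overnight, serum-deprived 4 h in Krebs buffer (pH 7.4), loaded 30 min with 4.5 μg/mL Fura-2AM. Compound dose range tested with and without LPA 18:1 at its EC50 concentration. Fluorescence 340/510 and 380/510 nm every 3.42 s for 70 s. Triplicate mean ratios normalized to LPA Emax; IC50 from variable-slope fit.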

Where [3] appears, read: IC50 (nM ± SD) vs FS-3, 1 μM FS-3, 4 nM human rATX, 1 h.
The mark [4] stands for this setting: Experimental pIC50, -log IC50, ATX enzyme inhibition.
Setting [5] is: IC50 (nM) ATX enzyme, QSAR data set, compounds of this study.

Sequence of LPAR1 (Q92633 whole entry, species assumed): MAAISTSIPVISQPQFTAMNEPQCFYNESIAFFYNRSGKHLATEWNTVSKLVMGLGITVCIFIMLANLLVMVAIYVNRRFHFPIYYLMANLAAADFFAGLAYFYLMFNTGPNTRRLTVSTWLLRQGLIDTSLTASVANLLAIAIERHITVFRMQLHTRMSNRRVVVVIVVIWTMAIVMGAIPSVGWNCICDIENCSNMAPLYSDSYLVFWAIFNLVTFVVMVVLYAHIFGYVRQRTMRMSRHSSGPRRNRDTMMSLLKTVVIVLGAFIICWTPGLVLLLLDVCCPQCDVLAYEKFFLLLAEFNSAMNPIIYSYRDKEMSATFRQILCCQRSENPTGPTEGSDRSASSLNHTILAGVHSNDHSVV

Regarding `CS(=O)(=O)N(c1cc(C(=O)Nc2cc(F)c(F)c(F)c2)c(Cl)cc1Cl)C1CCOCC1` [Compound 10, 2,4-dichloro-5-(N-(tetrahydro-2H-pyran-4-yl)-methylsulfonamido)-N-(3,4,5-trifluorophenyl)-benzamide], the Mechanism entry on human recombinant ATX [1] was “Competitive”. In addition, on human recombinant ATX [1] (setting [3]), the IC50 was determined as 220 ± 14.7 nM. Moreover, the solubility in the data set “Water solubility” is above 100 µg/mL. At human recombinant ATX [2], the pNP-TMP inhibition result is recorded as “none”. In “log P”, this molecule showed a logP of 3.2. For the same molecule, the LPAR1 inhibitory activity entry on LPAR1 is “neither compound 10 nor compound 11 showed any LPAR1 inhibitory activity; also recorded: no LPAR1 inhibitory activity”.

Take `CS(=O)(=O)N(c1cc(C(=O)Nc2cc(F)c(Cl)c(F)c2)c(Cl)cc1Cl)C1CCOCC1` [Compound 11, 2,4-dichloro-N-(4-chloro-3,5-difluorophenyl)-5-(N-(tetrahydro-2H-pyran-4-yl)-methylsulfonamido)-benzamide]: the half-maximal inhibitory concentration (IC50) at human recombinant ATX [1] (setting [4]) was 219 nM; on human recombinant ATX [1] (setting [3]) it was 219 ± 25.2 nM; on human recombinant ATX [1] (setting [5]), 219 nM. Besides, the Mechanism result at human recombinant ATX [1] is listed as “Competitive”. This molecule yielded a solubility in “Water solubility” above 100 µg/mL. Besides, the pNP-TMP inhibition result at human recombinant ATX [2] was “none”. The same molecule came in with a logP in the data set “log P” of 3.68. The LPAR1 inhibitory activity result at LPAR1 is “neither compound 10 nor compound 11 showed any LPAR1 inhibitory activity; also recorded: no LPAR1 inhibitory activity”.

Take `N#CC(c1ccc(F)c(C(=O)Nc2cc(F)c(F)c(F)c2)c1)N1CCOCC1` (stereo not drawn) [Compound 14, 5-(cyano(morpholino)methyl)-2-fluoro-N-(3,4,5-trifluorophenyl)-benzamide]: the 50% inhibitory concentration (IC50) on human recombinant ATX [1] (setting [3]) was above 1000 nM; at human recombinant ATX [1] (setting [5]) it was at least 1000 nM; at LPAR1, above 1000 nM. The solubility in the data set “Water solubility” came out at 50 µg/mL (≈ 127 µM). The pNP-TMP inhibition result on human recombinant ATX [2] was “none”. This molecule also gave a logP in “log P” of 2.91.

With `O=C(Nc1cc(F)c(F)c(F)c1)c1cc(C(C(=O)O)N2CCOCC2)ccc1F` (stereo not drawn) [Compound 15, 2-(4-fluoro-3-((3,4,5-trifluorophenyl)-carbamoyl)-phenyl)-2-morpholinoacetic acid], the IC50 is above 1000 nM at human recombinant ATX [1] (setting [4]), above 1000 nM at human recombinant ATX [1] (setting [3]), at least 1000 nM on human recombinant ATX [1] (setting [5]) and above 1000 nM at LPAR1. This molecule showed a solubility in “Water solubility” above 100 µg/mL. For the same molecule, the pNP-TMP inhibition result at human recombinant ATX [2] is “none”. In the data set “log P”, this molecule yielded a logP of 2.44.

Source of the values: paper PMC8163515 (Bioorganic chemistry, 2020).
